Measured values published in ChEMBL document CHEMBL3351692, “Discovery and optimization of 1,3,5-trisubstituted pyrazolines as potent and highly selective allosteric inhibitors of protein kinase C-ζ” (J Med Chem, 2014).
Activity calls are given as the source filed them. The calls are words filed in the database; no cut-off is given here.

What was measured:
[1] = target: T1, Protein kinase C zeta type (Homo sapiens, UniProt Q05513); experiment: Inhibition of human PKCzeta assessed as phosphorylation reaction after 4 mins incubation by cell-free assay
T1 sequence (Q05513 whole entry): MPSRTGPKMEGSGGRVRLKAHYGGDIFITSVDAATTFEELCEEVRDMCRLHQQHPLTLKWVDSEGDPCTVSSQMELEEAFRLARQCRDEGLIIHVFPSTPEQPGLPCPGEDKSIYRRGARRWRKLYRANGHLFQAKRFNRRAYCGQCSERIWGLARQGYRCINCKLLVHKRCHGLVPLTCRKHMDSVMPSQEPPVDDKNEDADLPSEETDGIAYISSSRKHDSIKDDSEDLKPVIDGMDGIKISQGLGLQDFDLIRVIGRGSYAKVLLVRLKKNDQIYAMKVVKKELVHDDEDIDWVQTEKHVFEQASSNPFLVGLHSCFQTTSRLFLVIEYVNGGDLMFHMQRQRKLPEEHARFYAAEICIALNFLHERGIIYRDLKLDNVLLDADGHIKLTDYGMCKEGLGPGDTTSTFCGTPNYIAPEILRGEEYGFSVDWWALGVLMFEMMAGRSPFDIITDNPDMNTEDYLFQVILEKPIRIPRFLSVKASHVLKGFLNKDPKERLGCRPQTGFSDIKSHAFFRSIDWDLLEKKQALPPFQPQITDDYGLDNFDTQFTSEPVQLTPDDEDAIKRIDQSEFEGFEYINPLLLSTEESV

RAW264.7 = experiment: Cytotoxicity against mouse RAW264.7 cells assessed as living cells at 7.5 uM by MTT assay; assay type: cell-based; conditions: raw264.7, 7.5 µM
Summary of the method: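 RAW 264.7 macrophages: MTT viability assay run in parallel with each nitrite (Griess) experiment, same cell line and same compound treatment conditions.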

[2] = target: T2, Protein kinase C iota type (Homo sapiens) (UniProt P41743); experiment: Inhibition of PKCiota (unknown origin) at 20 uM
T2 sequence (whole entry): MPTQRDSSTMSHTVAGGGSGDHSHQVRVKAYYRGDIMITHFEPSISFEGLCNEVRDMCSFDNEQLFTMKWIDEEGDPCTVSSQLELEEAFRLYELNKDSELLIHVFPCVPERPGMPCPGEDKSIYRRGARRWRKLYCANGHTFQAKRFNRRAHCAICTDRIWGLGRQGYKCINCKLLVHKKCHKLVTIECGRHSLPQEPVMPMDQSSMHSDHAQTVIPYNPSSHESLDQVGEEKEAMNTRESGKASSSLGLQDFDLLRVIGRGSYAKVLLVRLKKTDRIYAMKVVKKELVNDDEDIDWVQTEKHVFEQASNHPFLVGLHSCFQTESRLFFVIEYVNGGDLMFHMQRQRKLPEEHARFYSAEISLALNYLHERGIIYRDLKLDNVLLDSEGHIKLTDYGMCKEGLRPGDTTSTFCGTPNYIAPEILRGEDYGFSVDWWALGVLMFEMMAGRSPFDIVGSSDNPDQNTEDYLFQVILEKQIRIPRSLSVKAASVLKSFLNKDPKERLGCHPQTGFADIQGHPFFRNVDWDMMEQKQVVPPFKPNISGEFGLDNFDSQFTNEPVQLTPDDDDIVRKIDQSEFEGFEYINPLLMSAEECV
Summary of the method: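 Cell-free radiometric kinase assay with purified recombinant PKCι under conditions similar to the PKCζ assay. Reaction mixtures preincubated 4 min at 37 °C, then phosphorylation started with γ32P-ATP/Mg2+. Mean of at least two experiments.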

[3] = target: Protein kinase C zeta type (Homo sapiens, UniProt Q05513, V297L); experiment: Inhibition of PKCzeta val297leu mutant (unknown origin) assessed as phosphorylation reaction after 4 mins incubation by cell-free assay
Homo sapiens = organism: Homo sapiens; experiment: Ratio of IC50 for PKCzeta val297leu mutant (unknown origin) to IC50 for wild type PKCzeta (unknown origin)
Summary of the method: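 Cell-free radiometric assay with purified recombinant full-length PKCζ wild type or PIF-pocket V297L mutant. Enzyme present at 0.2 μM. 4 min preincubation at 37 °C, reaction started with γ32P-ATP/Mg2+. IC50 values are means of at least two experiments.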

[4] = target: T3, Nitric oxide synthase, inducible (Mus musculus) (UniProt P29477); experiment: Inhibition of iNOS induction in mouse RAW264.7 cells assessed as NO production at 7.5 uM; assay type: cell-based
T3 sequence (whole entry): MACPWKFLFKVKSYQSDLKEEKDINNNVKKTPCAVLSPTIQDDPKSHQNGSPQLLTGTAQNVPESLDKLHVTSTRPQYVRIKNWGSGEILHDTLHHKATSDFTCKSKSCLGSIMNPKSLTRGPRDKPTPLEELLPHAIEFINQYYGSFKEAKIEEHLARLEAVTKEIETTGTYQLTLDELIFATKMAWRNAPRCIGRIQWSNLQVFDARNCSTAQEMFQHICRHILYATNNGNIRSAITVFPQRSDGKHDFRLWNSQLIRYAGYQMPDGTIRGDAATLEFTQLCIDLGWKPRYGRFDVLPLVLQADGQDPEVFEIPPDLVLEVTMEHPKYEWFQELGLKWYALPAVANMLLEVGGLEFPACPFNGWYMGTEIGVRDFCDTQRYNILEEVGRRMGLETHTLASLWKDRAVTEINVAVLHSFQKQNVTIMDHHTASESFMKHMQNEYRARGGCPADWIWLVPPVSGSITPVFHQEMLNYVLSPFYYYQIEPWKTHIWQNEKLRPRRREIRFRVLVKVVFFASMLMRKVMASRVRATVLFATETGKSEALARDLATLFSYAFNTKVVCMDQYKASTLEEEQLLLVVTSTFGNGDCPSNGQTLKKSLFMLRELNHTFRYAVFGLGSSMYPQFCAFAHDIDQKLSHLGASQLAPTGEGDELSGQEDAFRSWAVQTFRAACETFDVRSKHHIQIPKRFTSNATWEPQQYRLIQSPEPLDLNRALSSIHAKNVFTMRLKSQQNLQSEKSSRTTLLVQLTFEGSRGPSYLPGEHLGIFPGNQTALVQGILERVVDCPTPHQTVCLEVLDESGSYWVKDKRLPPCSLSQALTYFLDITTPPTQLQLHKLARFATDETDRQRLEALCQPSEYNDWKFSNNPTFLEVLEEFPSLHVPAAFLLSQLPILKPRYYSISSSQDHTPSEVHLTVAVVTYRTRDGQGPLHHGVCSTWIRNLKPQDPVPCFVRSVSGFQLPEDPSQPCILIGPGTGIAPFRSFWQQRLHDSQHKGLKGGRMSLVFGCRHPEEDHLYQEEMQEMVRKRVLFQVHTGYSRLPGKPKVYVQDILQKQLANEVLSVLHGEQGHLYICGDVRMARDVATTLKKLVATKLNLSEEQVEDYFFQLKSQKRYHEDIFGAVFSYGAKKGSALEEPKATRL
Summary of the method: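 RAW 264.7 cells seeded at 8 × 10⁴ per well in DMEM/10% FBS and grown 2 days. Then exposed to LPS with compound or DMSO for 20 h. Supernatant nitrite measured by Griess reaction (sulfanilamide/NED) at 550 nm minus 620 nm background, quantified against a sodium nitrite standard curve. At least four experiments in triplicate.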

[5] = target: T1, Protein kinase C zeta type; experiment: Inhibition of PKCzeta in human U937 cells assessed as inhibition of TNFalpha-induced NF-kappaB activation by reporter gene assay; assay type: cell-based, U-937
[6] = target: T4, Protein kinase C zeta type (Homo sapiens) (UniProt Q05513); experiment: Inhibition of PKCzeta (unknown origin) expressed in HEK293 cells assessed as reduction in specific activity for 6 hrs after 30 mins IGF-I stimulation by in serum free medium; assay type: cell-based
T4 sequence (whole entry): T1 sequence (Q05513 whole entry)
Summary of the method: (§1)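 HEK293 cells transfected at 80% confluency with GST-PKCζ wild-type or V297L mutant plasmids. Next day switched to DMEM with 0.1% FCS and compound or DMSO for 6 h, then IGF-I 50 ng/mL final for 30 min at 37 °C. Lysed; GST-PKCζ pulled down on glutathione beads and eluted. 50 ng per reaction assayed for kinase activity with myelin basic protein as substrate. Triplicate treatments, two independent experiments.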

[7] = target: T4, Protein kinase C zeta type (Homo sapiens); experiment: Inhibition of PKCzeta in serum-starved human U937 cells assessed as inhibition of TNFalpha-stimulated activation loop phosphorylation at 2.5 to 5 uM by immunoblotting analysis; assay type: cell-based; conditions: U-937
Summary of the method: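 U937 cells in RPMI/10% FBS, serum-starved 24 h, treated with compound or DMSO for 1 h, then TNFα 50 ng/mL for 30 min. Whole-cell lysates separated by SDS–PAGE (10% gel) and immunoblotted for phospho-PKCζ/λ (Thr410/403), with β-actin as loading control. Near-infrared detection. Two separate experiments.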

[8] = target: Protein kinase C alpha type (Homo sapiens) (UniProt P17252); experiment: Inhibition of human PKCalpha at 10 uM relative to control
[9] = target: Protein kinase C beta type (Homo sapiens) (UniProt P05771); experiment: Inhibition of human PKCbeta1 at 10 uM relative to control
[10] = target: Protein kinase C gamma type (Homo sapiens) (UniProt P05129); experiment: Inhibition of human PKCgamma at 10 uM relative to control
[11] = target: Protein kinase C delta type (Homo sapiens) (UniProt Q05655); experiment: Inhibition of human PKCdelta at 10 uM relative to control
[12] = target: Protein kinase C epsilon type (Homo sapiens) (UniProt Q02156); experiment: Inhibition of human PKCepsilon at 10 uM relative to control
[13] = target: Protein kinase C eta type (Homo sapiens) (UniProt P24723); experiment: Inhibition of human PKCeta at 10 uM relative to control
[14] = target: Protein kinase C theta type (Homo sapiens) (UniProt Q04759); experiment: Inhibition of human PKCtheta at 10 uM relative to control
[15] = target: cAMP-dependent protein kinase catalytic subunit alpha (Homo sapiens) (UniProt P17612); experiment: Inhibition of human PKA at 10 uM relative to control
[16] = target: Ribosomal protein S6 kinase alpha-1 (Homo sapiens) (UniProt Q15418); experiment: Inhibition of human RSK1 at 10 uM relative to control
[17] = target: Ribosomal protein S6 kinase alpha-5 (Homo sapiens) (UniProt O75582); experiment: Inhibition of human MSK1 at 10 uM relative to control
[18] = target: Ribosomal protein S6 kinase beta-1 (Homo sapiens) (UniProt P23443); experiment: Inhibition of human p70S6K at 10 uM relative to control
[19] = target: Serine/threonine-protein kinase Sgk1 (Homo sapiens) (UniProt O00141); experiment: Inhibition of human SGK1 at 10 uM relative to control
[20] = target: 3-phosphoinositide-dependent protein kinase 1 (Homo sapiens) (UniProt O15530); experiment: Inhibition of human PDK1 at 10 uM relative to control
U-937 = experiment: Inhibition of Thr410 phosphorylation in serum-starved human U937 cells at 5 to 10 uM by immunoblotting analysis
[21] = target: Inhibitor of nuclear factor kappa-B kinase subunit beta (Homo sapiens) (UniProt O14920); experiment: Inhibition of human IKKbeta at 10 uM relative to control
[22] = target: Receptor-interacting serine/threonine-protein kinase 2 (Homo sapiens) (UniProt O43353); experiment: Inhibition of human RIPK2 at 10 uM relative to control
[23] = target: Mitogen-activated protein kinase 14 (Homo sapiens) (UniProt Q16539); experiment: Inhibition of human p38alpha MAPK at 10 uM relative to control
[24] = target: Mitogen-activated protein kinase kinase kinase 7 (Homo sapiens) (UniProt O43318); experiment: Inhibition of human TAK1 at 10 uM relative to control
[25] = target: Serine/threonine-protein kinase TBK1 (Homo sapiens) (UniProt Q9UHD2); experiment: Inhibition of human TBK1 at 10 uM relative to control
[26] = target: Protein kinase C beta type (Homo sapiens) (UniProt P05771); experiment: Inhibition of human PKCbeta2 at 10 uM relative to control
[27] = target: T4, Protein kinase C zeta type (Homo sapiens); experiment: Inhibition of PKCzeta (unknown origin) expressed in HEK293 cells assessed as reduction in specific activity at 2 to 5 uM for 6 hrs after 30 mins IGF-I stimulation by in serum free medium; assay type: cell-based; summary of the method: as §1

Protein kinase C beta type (Homo sapiens), sequence (P05771 2-671 limits assumed): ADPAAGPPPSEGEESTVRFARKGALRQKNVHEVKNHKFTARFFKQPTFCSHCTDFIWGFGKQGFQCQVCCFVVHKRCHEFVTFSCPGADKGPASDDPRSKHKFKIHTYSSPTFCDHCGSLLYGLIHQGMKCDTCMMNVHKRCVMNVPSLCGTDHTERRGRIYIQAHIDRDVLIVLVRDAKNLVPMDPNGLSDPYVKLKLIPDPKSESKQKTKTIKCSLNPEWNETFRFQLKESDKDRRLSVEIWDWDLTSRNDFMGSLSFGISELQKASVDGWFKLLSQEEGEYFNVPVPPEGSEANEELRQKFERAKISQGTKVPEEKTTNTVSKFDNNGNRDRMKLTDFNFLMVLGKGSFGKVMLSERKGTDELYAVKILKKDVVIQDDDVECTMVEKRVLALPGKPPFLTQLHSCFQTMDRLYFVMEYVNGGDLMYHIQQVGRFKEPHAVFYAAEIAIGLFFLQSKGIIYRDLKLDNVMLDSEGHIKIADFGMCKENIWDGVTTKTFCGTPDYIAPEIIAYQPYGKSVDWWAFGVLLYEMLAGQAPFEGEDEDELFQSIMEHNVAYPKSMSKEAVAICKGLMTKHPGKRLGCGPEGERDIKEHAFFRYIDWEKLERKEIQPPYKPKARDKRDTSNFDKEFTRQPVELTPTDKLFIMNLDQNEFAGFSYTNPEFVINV
Protein kinase C zeta type (Homo sapiens, UniProt Q05513, V297L), sequence (Q05513 whole entry V297L): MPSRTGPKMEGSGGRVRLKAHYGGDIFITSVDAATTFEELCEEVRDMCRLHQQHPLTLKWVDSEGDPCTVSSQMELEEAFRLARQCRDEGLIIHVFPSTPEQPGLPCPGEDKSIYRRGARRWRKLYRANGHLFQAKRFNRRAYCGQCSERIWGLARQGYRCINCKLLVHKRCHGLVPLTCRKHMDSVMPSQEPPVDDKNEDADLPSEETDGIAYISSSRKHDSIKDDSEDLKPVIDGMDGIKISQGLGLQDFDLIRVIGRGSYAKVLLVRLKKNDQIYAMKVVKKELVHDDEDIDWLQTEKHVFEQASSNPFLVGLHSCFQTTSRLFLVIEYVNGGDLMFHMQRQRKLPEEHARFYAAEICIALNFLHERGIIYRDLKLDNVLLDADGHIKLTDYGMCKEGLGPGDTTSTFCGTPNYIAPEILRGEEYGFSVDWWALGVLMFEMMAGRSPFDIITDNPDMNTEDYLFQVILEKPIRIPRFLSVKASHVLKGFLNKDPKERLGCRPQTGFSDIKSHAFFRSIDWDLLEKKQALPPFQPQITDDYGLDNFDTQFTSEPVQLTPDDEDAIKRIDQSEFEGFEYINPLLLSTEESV
Receptor-interacting serine/threonine-protein kinase 2 (Homo sapiens), sequence (O43353 whole entry): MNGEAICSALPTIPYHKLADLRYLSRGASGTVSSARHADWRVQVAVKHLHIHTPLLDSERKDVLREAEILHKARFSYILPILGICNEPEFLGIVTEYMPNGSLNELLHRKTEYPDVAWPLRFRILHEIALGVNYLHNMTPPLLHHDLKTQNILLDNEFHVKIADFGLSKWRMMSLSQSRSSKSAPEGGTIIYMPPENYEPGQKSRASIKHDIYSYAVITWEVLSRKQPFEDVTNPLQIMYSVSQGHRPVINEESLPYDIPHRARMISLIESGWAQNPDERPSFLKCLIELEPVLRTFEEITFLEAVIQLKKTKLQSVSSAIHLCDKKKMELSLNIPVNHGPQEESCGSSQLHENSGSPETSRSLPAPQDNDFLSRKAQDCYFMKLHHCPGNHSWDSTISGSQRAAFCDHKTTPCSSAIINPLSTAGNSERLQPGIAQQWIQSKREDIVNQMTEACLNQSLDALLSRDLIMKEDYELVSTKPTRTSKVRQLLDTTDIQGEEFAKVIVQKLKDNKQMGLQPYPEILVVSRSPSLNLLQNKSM
Serine/threonine-protein kinase Sgk1 (Homo sapiens), sequence (O00141 whole entry): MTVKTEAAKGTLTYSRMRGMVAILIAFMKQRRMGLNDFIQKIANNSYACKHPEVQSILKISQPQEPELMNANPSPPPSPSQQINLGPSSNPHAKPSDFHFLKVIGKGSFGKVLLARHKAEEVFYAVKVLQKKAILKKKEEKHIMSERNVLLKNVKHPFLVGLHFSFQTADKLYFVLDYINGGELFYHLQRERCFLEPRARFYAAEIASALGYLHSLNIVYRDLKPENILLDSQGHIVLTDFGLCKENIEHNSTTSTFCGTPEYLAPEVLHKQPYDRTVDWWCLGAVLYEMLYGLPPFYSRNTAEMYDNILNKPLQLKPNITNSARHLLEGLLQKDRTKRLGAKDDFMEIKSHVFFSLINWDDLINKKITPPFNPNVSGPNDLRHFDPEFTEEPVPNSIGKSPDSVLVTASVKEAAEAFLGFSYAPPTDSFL
Ribosomal protein S6 kinase alpha-5 (Homo sapiens), sequence (O75582 whole entry, looked up): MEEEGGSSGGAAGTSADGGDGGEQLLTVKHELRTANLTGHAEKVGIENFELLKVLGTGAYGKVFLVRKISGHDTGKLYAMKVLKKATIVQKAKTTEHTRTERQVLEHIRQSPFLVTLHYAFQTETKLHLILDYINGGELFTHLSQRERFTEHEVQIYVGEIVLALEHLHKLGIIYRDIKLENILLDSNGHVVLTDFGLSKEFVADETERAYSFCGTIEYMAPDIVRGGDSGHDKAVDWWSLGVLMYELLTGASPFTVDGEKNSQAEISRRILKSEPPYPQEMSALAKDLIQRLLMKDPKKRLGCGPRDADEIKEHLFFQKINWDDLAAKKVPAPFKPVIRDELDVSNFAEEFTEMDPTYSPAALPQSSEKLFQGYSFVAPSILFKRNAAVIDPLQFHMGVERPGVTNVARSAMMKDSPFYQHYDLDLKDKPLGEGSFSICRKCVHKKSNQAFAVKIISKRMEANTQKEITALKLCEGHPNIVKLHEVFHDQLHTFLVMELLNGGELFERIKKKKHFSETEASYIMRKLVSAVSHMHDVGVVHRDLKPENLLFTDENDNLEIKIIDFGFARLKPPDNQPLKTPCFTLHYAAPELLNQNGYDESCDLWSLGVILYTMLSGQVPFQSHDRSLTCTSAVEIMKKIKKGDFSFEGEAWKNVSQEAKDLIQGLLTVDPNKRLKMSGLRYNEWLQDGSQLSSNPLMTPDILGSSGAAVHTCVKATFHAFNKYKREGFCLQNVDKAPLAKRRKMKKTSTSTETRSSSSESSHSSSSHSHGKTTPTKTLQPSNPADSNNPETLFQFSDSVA
Protein kinase C delta type (Homo sapiens), sequence (Q05655 whole entry, looked up): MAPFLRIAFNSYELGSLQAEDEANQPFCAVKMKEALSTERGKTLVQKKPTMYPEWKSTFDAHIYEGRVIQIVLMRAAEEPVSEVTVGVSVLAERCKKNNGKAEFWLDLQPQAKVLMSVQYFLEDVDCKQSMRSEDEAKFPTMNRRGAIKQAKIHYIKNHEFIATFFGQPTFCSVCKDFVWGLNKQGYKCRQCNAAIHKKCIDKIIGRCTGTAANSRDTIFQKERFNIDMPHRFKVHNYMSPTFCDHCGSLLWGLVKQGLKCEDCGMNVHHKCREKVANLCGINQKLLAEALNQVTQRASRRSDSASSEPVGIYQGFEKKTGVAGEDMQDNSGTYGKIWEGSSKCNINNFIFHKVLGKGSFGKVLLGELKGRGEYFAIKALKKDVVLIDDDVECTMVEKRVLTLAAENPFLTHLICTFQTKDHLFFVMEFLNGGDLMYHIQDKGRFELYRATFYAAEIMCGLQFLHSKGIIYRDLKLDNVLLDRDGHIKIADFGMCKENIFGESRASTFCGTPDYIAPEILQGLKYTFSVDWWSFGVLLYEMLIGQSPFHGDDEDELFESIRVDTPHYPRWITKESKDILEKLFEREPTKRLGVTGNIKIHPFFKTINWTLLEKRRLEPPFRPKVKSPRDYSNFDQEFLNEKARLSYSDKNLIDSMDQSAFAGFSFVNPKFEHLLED
Protein kinase C epsilon type (Homo sapiens), sequence (Q02156 whole entry): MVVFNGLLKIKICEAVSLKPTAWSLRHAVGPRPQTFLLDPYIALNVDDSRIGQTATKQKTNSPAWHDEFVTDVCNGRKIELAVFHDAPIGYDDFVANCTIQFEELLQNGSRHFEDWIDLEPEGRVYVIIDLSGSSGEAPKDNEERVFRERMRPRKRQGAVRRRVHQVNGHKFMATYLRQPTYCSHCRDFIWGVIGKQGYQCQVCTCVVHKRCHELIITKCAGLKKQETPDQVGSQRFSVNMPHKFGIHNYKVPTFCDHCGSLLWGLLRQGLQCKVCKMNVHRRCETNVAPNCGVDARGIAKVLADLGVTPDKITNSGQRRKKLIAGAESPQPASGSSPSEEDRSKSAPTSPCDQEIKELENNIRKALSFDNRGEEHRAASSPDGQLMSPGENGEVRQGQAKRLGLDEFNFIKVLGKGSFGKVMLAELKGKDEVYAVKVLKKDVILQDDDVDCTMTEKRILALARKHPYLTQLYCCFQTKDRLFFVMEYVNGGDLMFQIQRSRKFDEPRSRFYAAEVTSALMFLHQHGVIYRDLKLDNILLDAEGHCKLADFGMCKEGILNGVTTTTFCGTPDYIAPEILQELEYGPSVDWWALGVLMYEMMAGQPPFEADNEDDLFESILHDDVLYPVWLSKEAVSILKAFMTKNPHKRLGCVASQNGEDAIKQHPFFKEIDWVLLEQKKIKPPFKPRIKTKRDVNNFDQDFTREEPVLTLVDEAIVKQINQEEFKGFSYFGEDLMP
Ribosomal protein S6 kinase beta-1 (Homo sapiens), sequence (P23443 whole entry, looked up): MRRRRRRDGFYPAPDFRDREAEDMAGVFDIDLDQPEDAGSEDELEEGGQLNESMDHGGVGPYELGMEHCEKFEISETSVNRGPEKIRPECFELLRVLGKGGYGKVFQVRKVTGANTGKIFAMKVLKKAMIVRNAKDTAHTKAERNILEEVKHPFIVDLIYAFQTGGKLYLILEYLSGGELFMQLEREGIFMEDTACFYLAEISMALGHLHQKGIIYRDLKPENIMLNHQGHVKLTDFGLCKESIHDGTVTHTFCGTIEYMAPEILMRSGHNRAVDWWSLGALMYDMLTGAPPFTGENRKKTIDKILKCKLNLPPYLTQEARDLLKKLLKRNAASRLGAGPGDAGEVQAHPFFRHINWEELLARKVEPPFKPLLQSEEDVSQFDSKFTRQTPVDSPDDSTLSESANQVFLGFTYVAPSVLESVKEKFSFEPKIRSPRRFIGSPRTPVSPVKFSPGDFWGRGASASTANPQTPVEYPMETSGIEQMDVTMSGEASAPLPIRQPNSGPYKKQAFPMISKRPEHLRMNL

SMILES | IC50 [1] | Activity (RAW264.7) | inhibition [2] | IC50 [3] | Ratio IC50 (Homo sapiens) | inhibition [4] | IC50 [5] | inhibition [7] | inhibition [26] | also measured
Oc1ccc(C2CC(c3cccs3)=NN2c2ccc(Br)cc2)cc1 (stereo not drawn) | 500 nM | Non-toxic | 21.4% | 1000 nM | 2 | 65% |  |  |  | 
CC(C)(C)C1=NN(c2cccc(Cl)c2)C(c2ccc(F)c(O)c2)C1 (stereo not drawn) | 300 nM | Non-toxic |  |  |  | 74% | 2500 nM | Active |  | inhibition [6]: Dose-dependent effect; inhibition [8]: 4%; inhibition [9]: inactive; inhibition [10]: 6%; inhibition [11]: inactive; inhibition [12]: inactive; inhibition [13]: inactive; inhibition [14]: inactive; inhibition [15]: inactive; inhibition [16]: 3%; inhibition [17]: inactive; inhibition [18]: inactive; inhibition [19]: 18%; inhibition [20]: 8%; inhibition (U-937): Active
CC(C)(C)C1=NN(c2ccc(Cl)cc2)C(c2ccc(O)cc2)C1 (stereo not drawn) |  | Non-toxic |  |  |  | 50% |  |  | inactive | inhibition [21]: inactive; inhibition [22]: inactive; inhibition [23]: 10%; inhibition [24]: inactive; inhibition [25]: inactive
CC(C)(C)C1=NN(c2ccc(Cl)cc2)C(c2ccc(O)c(Cl)c2)C1 (stereo not drawn) | 700 nM | Non-toxic | 0% | 14800 nM | 20.8 |  | 2900 nM |  |  | 
Oc1ccc(C2CC(c3ccccc3O)=NN2c2ccc(Cl)cc2)cc1 (stereo not drawn) | 1500 nM | Non-toxic | 13.4% | 3100 nM | 2.1 |  |  |  |  | 
Cn1cc(C2=C(c3cn(CCCSC(=N)N)c4ccccc34)C(=O)NC2=O)c2ccccc21 |  |  |  |  |  |  |  | inactive | Active | inhibition [27]: inactive
